Results: PMC5901702 (Journal of biomolecular screening, 2012)

These compounds were tested against T1, rat IDE (Rattus norvegicus, UniProt P35559) (assay: Kinetic analysis of rat IDE in presence of activator). Conditions: compound 100 µM; 0.1 M KPi pH 7.6; DMSO control 154.8 ± 12.26.
T1 sequence (P35559 1-1019): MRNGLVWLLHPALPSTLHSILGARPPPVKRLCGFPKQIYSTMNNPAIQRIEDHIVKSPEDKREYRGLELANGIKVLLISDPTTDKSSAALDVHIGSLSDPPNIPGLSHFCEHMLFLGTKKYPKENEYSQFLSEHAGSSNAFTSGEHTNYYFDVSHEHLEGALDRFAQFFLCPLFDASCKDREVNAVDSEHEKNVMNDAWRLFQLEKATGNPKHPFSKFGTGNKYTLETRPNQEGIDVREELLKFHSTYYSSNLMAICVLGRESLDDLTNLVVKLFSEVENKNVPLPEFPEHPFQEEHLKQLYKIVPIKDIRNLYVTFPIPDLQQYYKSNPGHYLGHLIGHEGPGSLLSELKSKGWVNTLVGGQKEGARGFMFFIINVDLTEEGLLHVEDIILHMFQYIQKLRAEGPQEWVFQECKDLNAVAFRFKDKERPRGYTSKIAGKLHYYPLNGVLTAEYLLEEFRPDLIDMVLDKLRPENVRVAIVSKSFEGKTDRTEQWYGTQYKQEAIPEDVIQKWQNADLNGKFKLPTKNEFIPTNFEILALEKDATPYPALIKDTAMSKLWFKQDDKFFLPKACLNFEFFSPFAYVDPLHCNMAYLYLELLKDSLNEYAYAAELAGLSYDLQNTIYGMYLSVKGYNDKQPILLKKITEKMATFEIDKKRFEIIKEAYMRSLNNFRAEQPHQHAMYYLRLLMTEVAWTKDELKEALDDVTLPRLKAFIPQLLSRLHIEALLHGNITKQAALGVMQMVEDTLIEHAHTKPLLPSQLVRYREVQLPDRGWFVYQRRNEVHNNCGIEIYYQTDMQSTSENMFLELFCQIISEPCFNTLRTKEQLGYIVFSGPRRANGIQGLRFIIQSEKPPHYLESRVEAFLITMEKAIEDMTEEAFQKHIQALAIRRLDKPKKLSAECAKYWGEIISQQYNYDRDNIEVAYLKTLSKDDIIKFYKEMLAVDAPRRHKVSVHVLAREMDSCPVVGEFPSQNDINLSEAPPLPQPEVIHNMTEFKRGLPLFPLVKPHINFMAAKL
Type: biochemical
With `Cn1ncc2c(NCCc3ccccc3)nc(Cl)nc21` [Compound 2] the Vmax was 164.2 ± 6.4 nmol/min/mg.
For `O=[N+]([O-])/C=C/c1cc2ccccc2[nH]1` [Compound 8], the Vmax was 185.0 ± 9.73 nmol/min/mg.
With `O=C(CCN1CC2CCC(CC2)C1)c1cccs1` [Compound 6] the Vmax was 176.3 ± 7.35 nmol/min/mg.
`Nc1nc(SCc2ccccc2Cl)cc(C(=O)O)n1` [Compound 5] was tested, and the Vmax was 127.8 ± 10.41 nmol/min/mg.
For `O=C(O)c1ccc(Oc2nc3ccccc3s2)cc1` [Compound 7], the Vmax was 194.1 ± 13.81 nmol/min/mg.
Compound `O=S(=O)(O)CCCc1cccc2ccccc12` [Compound 1] has a Vmax of 194.1 ± 5.85 nmol/min/mg.

These compounds were tested on pronase E (assay: Target specificity: pronase E activity with a-factor–based peptide). Conditions: 100 µM compound; relative to DMSO control = 100%.
Type: biochemical
Method in brief: (§1)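 Single-dose specificity assay with a-factor–based fluorogenic peptide (50 µM) in 0.1 M KPi pH 7.6. Ste23p was used at 10 µg/mL and 30 °C; trypsin and pronase E at 0.5 µg/mL each under the 37 °C HTS conditions. Enzymes were preincubated 10 min with 100 µM compound. Triplicate rates were normalized by trypsin/pronase full digestion and given relative to DMSO control (100%).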
In the case of `Cn1ncc2c(NCCc3ccccc3)nc(Cl)nc21` [Compound 2], the “% Activity Pronase” value is reported as 89.2 ± 0.6%.
`O=[N+]([O-])/C=C/c1cc2ccccc2[nH]1` [Compound 8] was tested, and the “% Activity Pronase” value was 93.3 ± 1.8%.
`O=C(CCN1CC2CCC(CC2)C1)c1cccs1` [Compound 6] was tested, and the “% Activity Pronase” value was 104.4 ± 0.0%.
`O=S(=O)(O)c1cc(O)c2c(O)c(N=Nc3cccc4ccccc34)c(S(=O)(=O)O)cc2c1` [Compound 3] was tested, and the “% Activity Pronase” value was 103.8 ± 0.1%.
With `O=C(O)c1ccc(Oc2nc3ccccc3s2)cc1` [Compound 7] the “% Activity Pronase” value was 104.3 ± 0.9%.
`O=S(=O)(O)CCCc1cccc2ccccc12` [Compound 1] was tested, and the “% Activity Pronase” value was 100.9 ± 0.1%.

What follows are compounds tested against T2, Ste23p (Saccharomyces cerevisiae, UniProt Q06010) (assay: Target specificity: Ste23p activity with a-factor–based peptide). Conditions: 100 µM compound; 30 °C; relative to DMSO control = 100%.
T2 sequence (Q06010 1-1027): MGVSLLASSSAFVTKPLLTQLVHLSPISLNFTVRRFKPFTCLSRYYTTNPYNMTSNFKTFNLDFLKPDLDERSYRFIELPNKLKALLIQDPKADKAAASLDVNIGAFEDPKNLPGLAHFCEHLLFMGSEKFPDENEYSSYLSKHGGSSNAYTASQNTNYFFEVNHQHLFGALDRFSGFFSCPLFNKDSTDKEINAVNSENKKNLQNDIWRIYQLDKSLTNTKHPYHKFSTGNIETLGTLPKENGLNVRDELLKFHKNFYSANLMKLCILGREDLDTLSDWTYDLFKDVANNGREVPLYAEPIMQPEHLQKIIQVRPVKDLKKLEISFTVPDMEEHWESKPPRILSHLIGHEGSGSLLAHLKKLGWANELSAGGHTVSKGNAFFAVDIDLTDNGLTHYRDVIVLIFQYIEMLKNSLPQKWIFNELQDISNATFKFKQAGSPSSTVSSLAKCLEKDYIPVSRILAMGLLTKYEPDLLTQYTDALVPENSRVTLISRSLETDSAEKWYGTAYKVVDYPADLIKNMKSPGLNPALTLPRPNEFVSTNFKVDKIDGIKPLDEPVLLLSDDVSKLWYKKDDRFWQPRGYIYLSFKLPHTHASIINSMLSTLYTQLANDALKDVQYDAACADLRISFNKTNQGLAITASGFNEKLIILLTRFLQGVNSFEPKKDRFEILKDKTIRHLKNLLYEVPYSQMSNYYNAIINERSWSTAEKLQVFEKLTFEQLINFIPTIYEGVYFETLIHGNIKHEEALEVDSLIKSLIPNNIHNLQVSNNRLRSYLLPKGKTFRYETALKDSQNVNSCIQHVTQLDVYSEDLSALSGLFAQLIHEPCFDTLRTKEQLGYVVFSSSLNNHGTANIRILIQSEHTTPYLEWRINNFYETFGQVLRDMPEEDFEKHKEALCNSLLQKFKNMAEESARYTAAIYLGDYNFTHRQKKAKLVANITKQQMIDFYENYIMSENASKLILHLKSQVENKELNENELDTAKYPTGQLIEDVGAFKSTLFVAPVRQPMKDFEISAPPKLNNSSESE
Type: biochemical, yeast
Method in brief: as §1
In the case of `Cn1ncc2c(NCCc3ccccc3)nc(Cl)nc21` [Compound 2], the “% Activity Ste23p” value is reported as 117.2 ± 2.8%.
`O=[N+]([O-])/C=C/c1cc2ccccc2[nH]1` [Compound 8] was tested, and the “% Activity Ste23p” value was 80.1 ± 6.0%.
`O=C(CCN1CC2CCC(CC2)C1)c1cccs1` [Compound 6] was tested, and the “% Activity Ste23p” value was 82 ± 0.3%.
`Nc1nc(SCc2ccccc2Cl)cc(C(=O)O)n1` [Compound 5] was tested, and the “% Activity Ste23p” value was 103.4 ± 1.6%.
`O=S(=O)(O)c1cc(O)c2c(O)c(N=Nc3cccc4ccccc34)c(S(=O)(=O)O)cc2c1` [Compound 3] was tested, and the “% Activity Ste23p” value was 90.4 ± 0.6%.
For `O=C(O)c1ccc(Oc2nc3ccccc3s2)cc1` [Compound 7], the “% Activity Ste23p” value was 102.1 ± 1.7%.
For `O=S(=O)(O)CCCc1cccc2ccccc12` [Compound 1], the “% Activity Ste23p” value was 112.0 ± 5.4%.

What follows are compounds tested against T1, rat IDE (assay: Dose-response of rat IDE activation). Conditions: highest concentration tested 1 mM.
Type: biochemical
Method in brief: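 Rat IDE (10 µg/mL) in 0.1 M KPi pH 7.6 was preincubated 10 min at 37 °C with activator (up to 1 mM), then mixed 1:1 with a-factor–based fluorogenic substrate (50 µM final). Fluorescence (320 ex) was read over 60 min and rate taken from the 15–30 min window. Baseline was subtracted and rates normalized to trypsin/pronase E full digestion. AC50 came from best-fit curves, or [Max]50 where the curve was not sigmoidal.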
With `O=S(=O)(O)CCCc1cccc2ccccc12` [Compound 1] the Saturation of activation was “not achieved”.

Same assay, conditions: rat IDE activation, a-factor–based substrate
For `Cn1ncc2c(NCCc3ccccc3)nc(Cl)nc21` [Compound 2], the dose-response profile was “classic sigmoidal dose-responses”.
In the case of `O=[N+]([O-])/C=C/c1cc2ccccc2[nH]1` [Compound 8], the dose-response profile is reported as “inverted bell-shaped activation curve”.
In the case of `O=C(CCN1CC2CCC(CC2)C1)c1cccs1` [Compound 6], the dose-response profile is reported as “classic sigmoidal dose-responses”.
With `Nc1nc(SCc2ccccc2Cl)cc(C(=O)O)n1` [Compound 5] the dose-response profile was “inverted bell-shaped activation curve”.
For `O=S(=O)(O)c1cc(O)c2c(O)c(N=Nc3cccc4ccccc34)c(S(=O)(=O)O)cc2c1` [Compound 3], the dose-response profile was “inverted bell-shaped activation curve”.
`O=C(O)c1ccc(Oc2nc3ccccc3s2)cc1` [Compound 7] was tested, and the dose-response profile was “classic sigmoidal dose-responses”.
With `O=S(=O)(O)CCCc1cccc2ccccc12` [Compound 1] the dose-response profile was “classic sigmoidal dose-responses”.

These compounds were tested against T1, rat IDE (assay: not given). Conditions: 100 µM compound; a-factor–based substrate 50 µM; 0.1 M KPi pH 7.6; relative to DMSO-treated control = 100%.
Type: biochemical
Method in brief: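 Then mixed 1:1 with substrate. Fluorescence was followed for 60 min, and rates were taken from the 15–30 min window. Activity was normalized by the trypsin/pronase approach.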
With `Cn1ncc2c(NCCc3ccccc3)nc(Cl)nc21` [Compound 2] the “% Activity IDE” value was 170.3 ± 16.0%.
`O=[N+]([O-])/C=C/c1cc2ccccc2[nH]1` [Compound 8] was tested, and the “% Activity IDE” value was 195.0 ± 14.0%.
With `O=C(CCN1CC2CCC(CC2)C1)c1cccs1` [Compound 6] the “% Activity IDE” value was 230.7 ± 13.5%.
For `Nc1nc(SCc2ccccc2Cl)cc(C(=O)O)n1` [Compound 5], the “% Activity IDE” value was 263.5 ± 1.0%.
In the case of `O=S(=O)(O)c1cc(O)c2c(O)c(N=Nc3cccc4ccccc34)c(S(=O)(=O)O)cc2c1` [Compound 3], the “% Activity IDE” value is reported as 356.0 ± 16.0%.
`O=C(O)c1ccc(Oc2nc3ccccc3s2)cc1` [Compound 7] was tested, and the “% Activity IDE” value was 186.6 ± 7.4%.
`O=S(=O)(O)CCCc1cccc2ccccc12` [Compound 1] was tested, and the “% Activity IDE” value was 195.4 ± 12.2%.
